The values below come from ChEMBL document CHEMBL5230128, “An electrophilic warhead library for mapping the reactivity and accessibility of tractable cysteines in protein kinases” (Eur J Med Chem, 2020).

Active and inactive are the calls of the source. A value given as a limit tells only on which side of the number the result lay.

Data set [1] has as its target Ribosomal protein S6 kinase alpha-3 (Homo sapiens, UniProt P51812). The experiment in a line: Inhibition of RSK2 (unknown origin) at 100 uM preincubated for 1 hr followed by substrate addition and measured after 1 hr by Z-lyte assay relative to control. The conditions noted are these: time 2.0 hrs. In short, it runs like this:
(§1)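 Z'-LYTE FRET assay with single-concentration fragment tested in duplicate. Kinase and fragment are preincubated 1 h, then fluorophore-labelled peptide substrate is added for a further 1 h. A development protease then cleaves unphosphorylated peptide. Read-out is the 445 nm (coumarin)/520 nm (fluorescein) emission ratio.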

Data set [2] has as its target Mitogen-activated protein kinase 1 (Homo sapiens) (UniProt P28482). The experiment in a line: Inhibition of ERK2 (unknown origin) at 100 uM preincubated for 1 hr followed by substrate addition and measured after 1 hr by Z-lyte assay relative to control. The conditions noted are these: time 2.0 hrs. In short, it runs like this: as §1
Data set [3] can be described thus: Thiol reactivity of compound assessed as kinetic rate constant by LC-MS analysis. The class given is physicochemical.
In data set [4] the target is Maternal embryonic leucine zipper kinase (Homo sapiens, UniProt Q14680). The experiment in a line: Inhibition of MELK (unknown origin) at 100 uM preincubated for 1 hr followed by substrate addition and measured after 1 hr by Z-lyte assay relative to control. The conditions noted are these: time 2.0 hrs. In short, it runs like this: as §1
Chain of Maternal embryonic leucine zipper kinase (Q14680 whole entry, looked up): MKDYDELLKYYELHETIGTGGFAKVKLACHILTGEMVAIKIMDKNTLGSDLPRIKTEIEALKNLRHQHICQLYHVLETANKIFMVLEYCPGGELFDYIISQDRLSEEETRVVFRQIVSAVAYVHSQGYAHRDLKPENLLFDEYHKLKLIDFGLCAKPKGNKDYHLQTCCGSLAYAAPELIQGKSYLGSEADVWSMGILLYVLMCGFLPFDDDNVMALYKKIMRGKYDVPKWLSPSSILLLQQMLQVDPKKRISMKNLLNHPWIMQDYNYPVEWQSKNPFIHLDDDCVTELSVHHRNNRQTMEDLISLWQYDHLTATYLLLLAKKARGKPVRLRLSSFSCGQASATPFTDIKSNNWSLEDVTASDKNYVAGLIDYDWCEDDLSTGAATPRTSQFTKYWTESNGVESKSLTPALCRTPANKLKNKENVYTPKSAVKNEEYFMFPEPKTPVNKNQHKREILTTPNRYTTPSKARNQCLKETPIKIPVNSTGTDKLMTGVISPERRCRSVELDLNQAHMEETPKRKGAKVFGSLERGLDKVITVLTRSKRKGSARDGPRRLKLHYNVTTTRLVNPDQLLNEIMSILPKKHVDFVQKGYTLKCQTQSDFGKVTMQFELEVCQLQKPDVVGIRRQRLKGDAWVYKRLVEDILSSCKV
The target in data set [5] is Tyrosine-protein kinase BTK (Homo sapiens) (UniProt Q06187). In words: Inhibition of BTK (unknown origin) at 100 uM preincubated for 1 hr followed by substrate addition and measured after 1 hr by Z-lyte assay relative to control. The conditions noted are these: time 2.0 hrs. In short, it runs like this:
as §1

The target in data set [6] is T1, Tyrosine-protein kinase JAK3 (Homo sapiens) (UniProt P52333).
T1 sequence (whole entry): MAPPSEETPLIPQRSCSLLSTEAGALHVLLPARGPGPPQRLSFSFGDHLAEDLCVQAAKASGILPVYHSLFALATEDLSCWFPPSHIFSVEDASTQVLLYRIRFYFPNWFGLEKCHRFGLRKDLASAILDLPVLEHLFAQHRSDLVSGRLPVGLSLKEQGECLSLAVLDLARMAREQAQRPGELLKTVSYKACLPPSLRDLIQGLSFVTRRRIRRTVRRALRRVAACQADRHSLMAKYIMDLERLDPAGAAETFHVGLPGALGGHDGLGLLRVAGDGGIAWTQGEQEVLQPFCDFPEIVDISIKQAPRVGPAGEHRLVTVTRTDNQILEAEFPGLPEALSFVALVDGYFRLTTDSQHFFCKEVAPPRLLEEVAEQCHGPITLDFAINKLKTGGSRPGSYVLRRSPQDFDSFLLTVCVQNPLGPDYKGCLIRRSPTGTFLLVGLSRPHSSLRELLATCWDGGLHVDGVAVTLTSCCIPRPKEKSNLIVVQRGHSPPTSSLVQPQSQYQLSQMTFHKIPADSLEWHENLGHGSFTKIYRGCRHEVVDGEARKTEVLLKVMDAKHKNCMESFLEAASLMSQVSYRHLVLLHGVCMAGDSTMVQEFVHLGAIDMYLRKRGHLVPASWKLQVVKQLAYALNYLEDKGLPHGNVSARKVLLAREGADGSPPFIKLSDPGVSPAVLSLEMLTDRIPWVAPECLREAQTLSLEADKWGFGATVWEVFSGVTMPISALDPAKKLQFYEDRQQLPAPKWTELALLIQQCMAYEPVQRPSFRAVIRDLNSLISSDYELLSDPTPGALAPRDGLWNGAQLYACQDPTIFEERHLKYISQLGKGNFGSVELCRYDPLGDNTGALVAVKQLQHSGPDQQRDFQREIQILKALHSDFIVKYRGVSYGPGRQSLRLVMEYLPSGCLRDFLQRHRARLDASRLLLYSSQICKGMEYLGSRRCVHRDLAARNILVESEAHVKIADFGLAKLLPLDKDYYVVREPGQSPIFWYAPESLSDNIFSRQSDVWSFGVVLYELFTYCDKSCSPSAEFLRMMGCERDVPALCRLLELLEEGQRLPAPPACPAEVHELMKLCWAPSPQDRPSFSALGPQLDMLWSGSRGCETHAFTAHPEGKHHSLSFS
The experiment in a line: Inhibition of JAK3 (unknown origin) incubated for 120 mins by LC-MS/MS analysis.

The target of data set [7] is T1, Tyrosine-protein kinase JAK3 (Homo sapiens). In words: Inhibition of JAK3 (unknown origin) at 100 uM preincubated for 1 hr followed by substrate addition and measured after 1 hr by Z-lyte assay relative to control. The following applies: time 2.0 hrs. In short, it runs like this: as §1
For data set [8], the target named is Dual specificity mitogen-activated protein kinase kinase 6 (Homo sapiens) (UniProt P52564). In words: Inhibition of MAP2K6 (unknown origin) at 100 uM preincubated for 1 hr followed by substrate addition and measured after 1 hr by Z-lyte assay relative to control. The following applies: time 2.0 hrs.
Data set [9] can be described thus: Thiol reactivity of compound assessed as half life by LC-MS analysis. The class given is physicochemical.
A short description of data set [10]: Aqueous stability of the compound assessed as compound degradation by measuring kinetic constant measured after 72 hrs by LC-MS analysis. The data set is classed as physicochemical. The following applies: buffer.
Data set [11] can be described thus: Aqueous stability of the compound assessed as compound degradation by measuring half life measured after 72 hrs by LC-MS analysis. The data set is classed as physicochemical. The conditions noted are these: aqueous solution.

Chain of Mitogen-activated protein kinase 1 (Homo sapiens) (P28482 whole entry): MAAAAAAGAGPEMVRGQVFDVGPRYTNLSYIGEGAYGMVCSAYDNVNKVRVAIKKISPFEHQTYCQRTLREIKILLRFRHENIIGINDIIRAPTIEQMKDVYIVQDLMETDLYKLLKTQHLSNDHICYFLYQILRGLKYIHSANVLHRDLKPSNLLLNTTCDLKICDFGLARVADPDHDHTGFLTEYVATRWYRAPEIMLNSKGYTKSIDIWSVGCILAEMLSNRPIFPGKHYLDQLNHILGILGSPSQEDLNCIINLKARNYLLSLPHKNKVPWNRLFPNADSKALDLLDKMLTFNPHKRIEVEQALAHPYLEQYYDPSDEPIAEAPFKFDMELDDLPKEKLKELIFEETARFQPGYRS
Chain of Ribosomal protein S6 kinase alpha-3 (P51812 whole entry, the tested form may be a part): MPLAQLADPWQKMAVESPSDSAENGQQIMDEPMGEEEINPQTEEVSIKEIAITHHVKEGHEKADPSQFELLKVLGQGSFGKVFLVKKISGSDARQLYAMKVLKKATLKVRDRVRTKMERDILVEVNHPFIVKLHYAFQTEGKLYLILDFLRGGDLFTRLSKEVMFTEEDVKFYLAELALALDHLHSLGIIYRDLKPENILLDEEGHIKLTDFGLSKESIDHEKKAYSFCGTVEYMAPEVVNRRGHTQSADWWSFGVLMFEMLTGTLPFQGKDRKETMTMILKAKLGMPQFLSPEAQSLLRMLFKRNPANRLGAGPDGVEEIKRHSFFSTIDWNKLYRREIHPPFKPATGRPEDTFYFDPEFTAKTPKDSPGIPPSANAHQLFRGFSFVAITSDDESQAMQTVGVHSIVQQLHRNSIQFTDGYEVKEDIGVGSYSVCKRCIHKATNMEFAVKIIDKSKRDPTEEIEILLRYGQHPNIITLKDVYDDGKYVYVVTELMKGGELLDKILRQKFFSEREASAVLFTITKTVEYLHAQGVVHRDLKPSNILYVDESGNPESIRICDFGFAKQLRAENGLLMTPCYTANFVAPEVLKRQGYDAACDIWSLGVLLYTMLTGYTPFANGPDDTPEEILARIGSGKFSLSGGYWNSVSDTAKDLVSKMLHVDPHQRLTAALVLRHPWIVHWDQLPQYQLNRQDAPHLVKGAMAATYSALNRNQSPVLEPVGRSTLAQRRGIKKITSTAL
Chain of Tyrosine-protein kinase BTK (Homo sapiens) (Q06187 whole entry): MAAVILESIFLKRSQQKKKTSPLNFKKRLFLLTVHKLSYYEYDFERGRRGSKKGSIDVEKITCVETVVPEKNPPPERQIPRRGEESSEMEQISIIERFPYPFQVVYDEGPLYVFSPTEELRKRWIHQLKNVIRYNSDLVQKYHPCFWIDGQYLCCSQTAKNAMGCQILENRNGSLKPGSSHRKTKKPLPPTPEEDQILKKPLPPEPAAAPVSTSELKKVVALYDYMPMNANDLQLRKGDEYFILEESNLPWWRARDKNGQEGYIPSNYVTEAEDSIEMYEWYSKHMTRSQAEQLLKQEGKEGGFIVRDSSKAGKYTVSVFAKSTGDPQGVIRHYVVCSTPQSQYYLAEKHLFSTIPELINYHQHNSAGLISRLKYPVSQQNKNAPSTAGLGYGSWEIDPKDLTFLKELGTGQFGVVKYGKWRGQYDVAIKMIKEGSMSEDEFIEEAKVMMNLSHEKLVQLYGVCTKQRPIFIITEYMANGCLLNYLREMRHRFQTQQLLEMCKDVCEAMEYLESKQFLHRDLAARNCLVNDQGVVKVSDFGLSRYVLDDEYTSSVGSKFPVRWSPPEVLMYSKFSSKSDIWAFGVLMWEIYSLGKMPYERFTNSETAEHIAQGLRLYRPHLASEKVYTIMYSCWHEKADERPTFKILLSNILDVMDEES

Turning to `C=Cc1cc(C(F)(F)F)cc(C(F)(F)F)c1`, the inhibition (as a rule, the drop in the measured response relative to a control, in per cent) was 61% in [1]; 8% in data set [2]; 44% in data set [4]; 38% in data set [5]; -4% in [7]; 24% in data set [8]. Also, the K in data set [3] was determined as 0.004 h⁻¹. Further, the inhibition result in [6] was “Active”.
`N#C/C=C/c1cc(C(F)(F)F)cc(C(F)(F)F)c1`: the inhibition worked out at 16% in data set [1]; 4% in data set [2]; 7% in data set [4]; 16% in data set [5]; 26% in [7]; 23% in data set [8]. The K in data set [3] came to 0.175 h⁻¹; in [10], 0.18 h⁻¹. The half-life (usually the time needed for the level to fall by half in the phase considered) in data set [9] is 240 min; in [11] it was 234 min. In addition, the inhibition result in data set [6] was “Active”.
Regarding `C#CC(=O)Oc1cc(C(F)(F)F)cc(C(F)(F)F)c1`, the inhibition in data set [1] was 34%; in data set [2], 23%; in data set [4] it was 33%; in [5], 25%; in data set [7] it was 37%; in data set [8], 47%. In addition, the K in [3] came out at 0.022 h⁻¹; in data set [10] it was 0.026 h⁻¹. For the same molecule, the half-life in data set [9] was 1900 min; in [11], 1600 min. Further, the inhibition result in data set [6] was “Active”.
Consider `FC(F)(F)c1cc(CN=C=S)cc(C(F)(F)F)c1`, for which the inhibition in data set [1] was determined as 99%; in [2] it was 84%; in data set [4] it was 100%; in [5] it was 99%; in [7], 98%; in data set [8] it was 98%. The K in data set [3] was > 13.863 h⁻¹; in [10] it was 0.265 h⁻¹. Further, the results for the half-life in data set [9] and in data set [11] were < 3 min and 156 min, respectively. In addition, the inhibition entry in data set [6] was “Active”.
`O=C1C=CC(=O)N1Cc1cc(C(F)(F)F)cc(C(F)(F)F)c1`: the inhibition in [1] stood at 100%; in data set [2], 99%; in [4] it was 101%; in data set [5], 100%; in [7], 97%; in data set [8] it was 96%. Moreover, the figures for the K in data set [3] and in [10] were > 13.863 h⁻¹ and 1.525 h⁻¹, respectively. In addition, the half-life is < 3 min in data set [9] and 30 min in [11]. For the same molecule, the inhibition result in data set [6] was “Active”.
As for `C#Cc1cc(C(F)(F)F)cc(C(F)(F)F)c1`, the inhibition in data set [1] was 36%; in data set [2] it was 4%; in [4], 24%; in data set [5], 24%; in data set [7], 7%; in data set [8], 11%. Moreover, in [3], the K was found to be 0.007 h⁻¹. For the same molecule, the inhibition entry in [6] is “Active”.
Regarding `O=C1C=CC(=O)N1c1cc(C(F)(F)F)cc(C(F)(F)F)c1`, the inhibition in data set [1] is 102%; in data set [2] it was 102%; in data set [4] it was 102%; in data set [5] it was 101%; in data set [7], 101%; in data set [8] it was 99%. In addition, the inhibition result in data set [6] is “Active”.
Regarding `FC(F)(F)c1cc(C2CO2)cc(C(F)(F)F)c1` (configuration not stated), the inhibition in data set [1] worked out at 56%; in [2], 9%; in data set [4] it was 11%; in [5], 60%; in data set [7] it was 40%; in [8] it was 26%. The inhibition entry in data set [6] was “Active”.
On to `N#Cc1cc(C(F)(F)F)cc(C(F)(F)F)c1`, for which the inhibition was found to be 3% in [1]; 4% in data set [2]; 15% in data set [4]; 18% in [5]; 21% in [7]; 11% in [8]. Besides, the K in data set [3] is 0.001 h⁻¹. Also, in data set [6], the inhibition entry is “Active”.
